Source: ChEMBL document CHEMBL1145501, “Effect of macrolide usage on emergence of erythromycin-resistant Campylobacter isolates in chickens” (2007)
≈ marks a conversion by molar mass, not a printed value. Calls of active or inactive are those of the source. The rule behind the calls is not given here.

How the values were obtained:
Campylobacter jejuni [1] = test: Antimicrobial activity against Campylobacter jejuni 700819 mutant 3 by agar dilution method; type: functional
How it was run: (§1)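 MIC by CLSI agar dilution. Campylobacter was grown on Mueller-Hinton medium at 42°C under microaerobic conditions. Ery-resistant mutants were selected either in vitro, by plating late-log antibiotic-free broth cultures on MH agar with 2, 4 or 8 μg/ml Ery for 2 days, or from tylosin-exposed chickens.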

Campylobacter jejuni [2] = test: Antimicrobial activity against Campylobacter jejuni 700819 mutant 12 by agar dilution method; type: functional; how it was run: as §1
Campylobacter jejuni [3] = test: Antimicrobial activity against Campylobacter jejuni S3BE8-1 mutant by agar dilution method; type: functional; how it was run: as §1
Campylobacter jejuni [4] = test: Antimicrobial activity against Campylobacter jejuni 700819 mutant 6/A2074G and cmeB mutation by agar dilution method; type: functional
How it was run: (§2)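 cmeB knockouts were made by biphasic natural transformation, using genomic DNA of 11168B (cmeB::kan) as donor. Transformants were selected on 30 μg/ml kanamycin and the insertion confirmed by PCR. The isogenic mutants were then MIC-tested by agar dilution on MH medium at 42°C under microaerobic conditions.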

Campylobacter jejuni [5] = test: Effect on Campylobacter jejuni 700819 mutant colonization at 8 ug/ml; type: functional, organism-based
How it was run: (§3)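 Chickens colonized with C. jejuni were sampled by cloacal swabs. Serial dilutions were plated on selective MH agar with and without 8 μg/ml Ery and counted after 48 h at 42°C under microaerobic conditions, giving the Ery-nonsusceptible fraction per bird. Detection limit was about 100 CFU/g feces.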

Campylobacter jejuni [6] = test: Antimicrobial activity against Campylobacter jejuni 700819 with cmeB mutation by agar dilution method; type: functional; how it was run: as §2
Campylobacter jejuni [7] = test: Antimicrobial activity against Campylobacter jejuni 700819 mutant 9 with cmeB mutation by agar dilution method; type: functional; how it was run: as §2
Campylobacter jejuni [8] = test: Antimicrobial activity against Campylobacter jejuni 700819 mutant 5 by agar dilution method; type: functional; how it was run: as §1
Campylobacter jejuni [9] = test: Antimicrobial activity against Campylobacter jejuni S3BE4-2 mutant by agar dilution method; type: functional; how it was run: as §1
Campylobacter coli [10] = test: Antimicrobial activity against Campylobacter coli RN14BE8-3 mutant by agar dilution method; type: functional; how it was run: as §1
Campylobacter coli [11] = test: Antimicrobial activity against Campylobacter coli RN14B by agar dilution method; type: functional
How it was run: (§4)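 Erythromycin MIC by agar dilution per CLSI (formerly NCCLS). Strains were grown on Mueller-Hinton agar or in MH broth at 42°C under microaerobic conditions. MH media were supplemented with various amounts of Ery.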

Campylobacter jejuni [12] = test: Antimicrobial activity against Campylobacter jejuni 700819 mutant 12 with cmeB mutation by agar dilution method; type: functional; how it was run: as §2
Campylobacter jejuni [13] = test: Antimicrobial activity against Campylobacter jejuni 700819 mutant 7 with cmeB mutation by agar dilution method; type: functional; how it was run: as §2
Campylobacter coli [14] = test: Antimicrobial activity against Campylobacter coli RN14BE8-1 mutant by agar dilution method; type: functional; how it was run: as §1
Campylobacter jejuni [15] = test: Antimicrobial activity against Campylobacter jejuni 700819 mutant 1 by agar dilution method; type: functional; how it was run: as §1
Campylobacter jejuni [16] = test: Antimicrobial activity against Campylobacter jejuni S3BE4-1 mutant by agar dilution method; type: functional; how it was run: as §1
Campylobacter jejuni [17] = test: Antimicrobial activity against Campylobacter jejuni 700819 mutant 3 with cmeB mutation by agar dilution method; type: functional; how it was run: as §2
Campylobacter jejuni [18] = test: Antimicrobial activity against Campylobacter jejuni S3B by agar dilution method; type: functional; how it was run: as §4
Campylobacter jejuni [19] = test: Antimicrobial activity against Campylobacter jejuni 700819 mutant 8 with cmeB mutation by agar dilution method; type: functional; how it was run: as §2
Campylobacter jejuni [20] = test: Antimicrobial activity against Campylobacter jejuni 700819 mutant 10 with cmeB mutation by agar dilution method; type: functional; how it was run: as §2
Campylobacter jejuni [21] = test: Antimicrobial activity against Campylobacter jejuni 700819 mutant 7 by agar dilution method; type: functional; how it was run: as §1
Campylobacter coli [22] = test: Antimicrobial activity against Campylobacter coli RN14BE4-3 mutant by agar dilution method; type: functional; how it was run: as §1
Campylobacter coli [23] = test: Antimicrobial activity against Campylobacter coli MR32DE8-1 mutant by agar dilution method; type: functional; how it was run: as §1
Campylobacter coli [24] = test: Antimicrobial activity against Campylobacter coli RN14BE4-2 mutant by agar dilution method; type: functional; how it was run: as §1
Campylobacter coli [25] = test: Antimicrobial activity against Campylobacter coli RN14BE4-3 mutant with cmeB mutation by agar dilution method; type: functional; how it was run: as §2
Campylobacter coli [26] = test: Antimicrobial activity against Campylobacter coli AW-II-37 by agar dilution method; type: functional; how it was run: as §1
Campylobacter coli [27] = test: Antimicrobial activity against Campylobacter coli RN14BE8-2 mutant by agar dilution method; type: functional; how it was run: as §1
Campylobacter jejuni [28] = test: Antimicrobial activity against Campylobacter jejuni S3BE2-2 mutant by agar dilution method; type: functional; how it was run: as §1
Campylobacter jejuni [29] = test: Antimicrobial activity against Campylobacter jejuni 700819 mutant 6 by agar dilution method; type: functional; how it was run: as §1
Campylobacter coli [30] = test: Antimicrobial activity against Campylobacter coli RN14B with cmeB mutation by agar dilution method; type: functional; how it was run: as §2
Campylobacter jejuni [31] = test: Antimicrobial activity against Campylobacter jejuni 700819 mutant 9 by agar dilution method; type: functional; how it was run: as §1
Campylobacter jejuni [32] = test: Antimicrobial activity against Campylobacter jejuni 700819 mutant 10 by agar dilution method; type: functional; how it was run: as §1
Campylobacter coli [33] = test: Antimicrobial activity against Campylobacter coli MR32D by agar dilution method; type: functional; how it was run: as §4
Campylobacter jejuni [34] = test: Antimicrobial activity against Campylobacter jejuni 700819 mutant 2 with cmeB mutation by agar dilution method; type: functional; how it was run: as §2
Campylobacter jejuni [35] = test: Antimicrobial activity against Campylobacter jejuni 700819 mutant 4/A2074G and cmeB mutation by agar dilution method; type: functional; how it was run: as §2
Campylobacter coli [36] = test: Antimicrobial activity against Campylobacter coli MR32DE4-1 mutant by agar dilution method; type: functional; how it was run: as §1
Campylobacter coli [37] = test: Antimicrobial activity against Campylobacter coli AW-ll-35/AW-ll-37 mutant in chickens assessed as reduction in colonization; type: functional, organism-based
How it was run: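 Campylobacter-free broiler chickens were orally dosed with a mixed C. coli AW-II-35 + AW-II-37 culture (10⁷ CFU/bird). Five days later one group received tylosin in drinking water (0.53 g/liter, about 110 mg/kg/day) for 3 days; a parallel group was left untreated. Cloacal swabs were serially plated on selective MH, counted after 48 h at 42°C, and compared by t test on log₁₀ CFU/g feces (P<0.01).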

Campylobacter jejuni [38] = test: Antimicrobial activity against Campylobacter jejuni 700819 mutant 5/A2074G and cmeB mutation by agar dilution method; type: functional; how it was run: as §2
Campylobacter coli [39] = test: Antimicrobial activity against Campylobacter coli RN14BE4-2/A2074G and cmeB mutation by agar dilution method; type: functional; how it was run: as §2
Campylobacter jejuni [40] = test: Antimicrobial activity against Campylobacter jejuni 700819 mutant 8 by agar dilution method; type: functional; how it was run: as §1
Campylobacter jejuni [41] = test: Antimicrobial activity against Campylobacter jejuni S3BE4-3 mutant by agar dilution method; type: functional; how it was run: as §1
Campylobacter coli [42] = test: Antimicrobial activity against Campylobacter coli AW-II-35 by agar dilution method; type: functional; how it was run: as §1
Campylobacter jejuni [43] = test: Antimicrobial activity against Campylobacter jejuni 700819 mutant 2 by agar dilution method; type: functional; how it was run: as §1
Campylobacter jejuni [44] = test: Antimicrobial activity against Campylobacter jejuni 700819 by agar dilution method; type: functional; how it was run: as §4
Campylobacter jejuni [45] = test: Antimicrobial activity against Campylobacter jejuni S3B with cmeB mutation by agar dilution method; type: functional; how it was run: as §2
Campylobacter jejuni [46] = test: Antimicrobial activity against Campylobacter jejuni 700819 mutant 11 by agar dilution method; type: functional; how it was run: as §1
Campylobacter jejuni [47] = test: Antimicrobial activity against Campylobacter jejuni S3BE2-2 mutant with cmeB mutation by agar dilution method; type: functional; how it was run: as §2
Campylobacter jejuni [48] = test: Antimicrobial activity against Campylobacter jejuni 700819 mutant 11 with cmeB mutation by agar dilution method; type: functional; how it was run: as §2
Campylobacter jejuni [49] = test: Antimicrobial activity against Campylobacter jejuni 700819 mutant 1 with cmeB mutation by agar dilution method; type: functional; how it was run: as §2
Campylobacter jejuni [50] = test: Antimicrobial activity against Campylobacter jejuni 700819 mutant 4 by agar dilution method; type: functional; how it was run: as §1
Campylobacter jejuni [51] = test: Effect on Campylobacter jejuni S3B mutant colonization at 8 ug/ml; type: functional, organism-based; how it was run: as §3

SMILES: CC[C@H]1OC(=O)[C@H](C)[C@@H](O[C@H]2C[C@@](C)(OC)[C@@H](O)[C@H](C)O2)[C@H](C)[C@@H](O[C@@H]2O[C@H](C)C[C@H](N(C)C)[C@H]2O)[C@](C)(O)C[C@@H](C)C(=O)[C@H](C)[C@@H](O)[C@]1(C)O [ERYTHROMYCIN]
- MIC (Campylobacter jejuni [1]): 32 µg/mL (≈ 43.6 µM)
- MIC (Campylobacter jejuni [2]): 8 µg/mL (≈ 10.9 µM)
- MIC (Campylobacter jejuni [3]): 256 µg/mL (≈ 349 µM)
- MIC (Campylobacter jejuni [4]): 32 µg/mL (≈ 43.6 µM)
- Activity (Campylobacter jejuni [5]): Active
- MIC (Campylobacter jejuni [6]): 0.125 µg/mL (≈ 0.17 µM)
- MIC (Campylobacter jejuni [7]): 0.25 µg/mL (≈ 0.341 µM)
- MIC (Campylobacter jejuni [8]): > 512 µg/mL
- MIC (Campylobacter jejuni [9]): 32 µg/mL (≈ 43.6 µM)
- MIC (Campylobacter coli [10]): 32 µg/mL (≈ 43.6 µM)
- MIC (Campylobacter coli [11]): 2 µg/mL (≈ 2.73 µM)
- MIC (Campylobacter jejuni [12]): 0.25 µg/mL (≈ 0.341 µM)
- MIC (Campylobacter jejuni [13]): 0.25 µg/mL (≈ 0.341 µM)
- MIC (Campylobacter coli [14]): 32 µg/mL (≈ 43.6 µM)
- MIC (Campylobacter jejuni [15]): 8 µg/mL (≈ 10.9 µM)
- MIC (Campylobacter jejuni [16]): 32 µg/mL (≈ 43.6 µM)
- MIC (Campylobacter jejuni [17]): 0.25 µg/mL (≈ 0.341 µM)
- MIC (Campylobacter jejuni [18]): 2 µg/mL (≈ 2.73 µM)
- MIC (Campylobacter jejuni [19]): 0.25 µg/mL (≈ 0.341 µM)
- MIC (Campylobacter jejuni [20]): 0.125 µg/mL (≈ 0.17 µM)
- MIC (Campylobacter jejuni [21]): 8 µg/mL (≈ 10.9 µM)
- MIC (Campylobacter coli [22]): 32 µg/mL (≈ 43.6 µM)
- MIC (Campylobacter coli [23]): 32 µg/mL (≈ 43.6 µM)
- MIC (Campylobacter coli [24]): 8 µg/mL (≈ 10.9 µM)
- MIC (Campylobacter coli [25]): 0.125 µg/mL (≈ 0.17 µM)
- MIC (Campylobacter coli [26]): 0.125 µg/mL (≈ 0.17 µM)
- MIC (Campylobacter coli [27]): 32 µg/mL (≈ 43.6 µM)
- MIC (Campylobacter jejuni [28]): 256 µg/mL (≈ 349 µM)
- MIC (Campylobacter jejuni [29]): > 512 µg/mL
- MIC (Campylobacter coli [30]): 0.125 µg/mL (≈ 0.17 µM)
- MIC (Campylobacter jejuni [31]): 32 µg/mL (≈ 43.6 µM)
- MIC (Campylobacter jejuni [32]): 8 µg/mL (≈ 10.9 µM)
- MIC (Campylobacter coli [33]): 2 µg/mL (≈ 2.73 µM)
- MIC (Campylobacter jejuni [34]): 0.125 µg/mL (≈ 0.17 µM)
- MIC (Campylobacter jejuni [35]): 32 µg/mL (≈ 43.6 µM)
- MIC (Campylobacter coli [36]): 8 µg/mL (≈ 10.9 µM)
- Activity (Campylobacter coli [37]): Active
- MIC (Campylobacter jejuni [38]): 32 µg/mL (≈ 43.6 µM)
- MIC (Campylobacter coli [39]): 0.125 µg/mL (≈ 0.17 µM)
- MIC (Campylobacter jejuni [40]): 16 µg/mL (≈ 21.8 µM)
- MIC (Campylobacter jejuni [41]): 128 µg/mL (≈ 174 µM)
- MIC (Campylobacter coli [42]): 0.125 µg/mL (≈ 0.17 µM)
- MIC (Campylobacter jejuni [43]): 8 µg/mL (≈ 10.9 µM)
- MIC (Campylobacter jejuni [44]): 2 µg/mL (≈ 2.73 µM)
- MIC (Campylobacter jejuni [45]): 1 µg/mL (≈ 1.36 µM)
- MIC (Campylobacter jejuni [46]): 8 µg/mL (≈ 10.9 µM)
- MIC (Campylobacter jejuni [47]): 0.125 µg/mL (≈ 0.17 µM)
- MIC (Campylobacter jejuni [48]): 0.25 µg/mL (≈ 0.341 µM)
- MIC (Campylobacter jejuni [49]): 0.25 µg/mL (≈ 0.341 µM)
- MIC (Campylobacter jejuni [50]): > 512 µg/mL
- Activity (Campylobacter jejuni [51]): Active
